Test results taken from ChEMBL document CHEMBL1129322, “Discovery and optimization of a novel class of orally active nonpeptidic endothelin-A receptor antagonists” (J Med Chem, 1996).
pKi: −log10 of the molar value. Values belong to the compound of their own block, whether it stands above or below them.

Experiments:
[1] = target: T1, Endothelin-1 receptor (Homo sapiens, UniProt P25101); assay: Binding affinity towards human Endothelin A receptor by measuring its ability to displace [125I]ET1 from CHO cells; assay type: cell-based
T1 sequence (P25101 whole entry): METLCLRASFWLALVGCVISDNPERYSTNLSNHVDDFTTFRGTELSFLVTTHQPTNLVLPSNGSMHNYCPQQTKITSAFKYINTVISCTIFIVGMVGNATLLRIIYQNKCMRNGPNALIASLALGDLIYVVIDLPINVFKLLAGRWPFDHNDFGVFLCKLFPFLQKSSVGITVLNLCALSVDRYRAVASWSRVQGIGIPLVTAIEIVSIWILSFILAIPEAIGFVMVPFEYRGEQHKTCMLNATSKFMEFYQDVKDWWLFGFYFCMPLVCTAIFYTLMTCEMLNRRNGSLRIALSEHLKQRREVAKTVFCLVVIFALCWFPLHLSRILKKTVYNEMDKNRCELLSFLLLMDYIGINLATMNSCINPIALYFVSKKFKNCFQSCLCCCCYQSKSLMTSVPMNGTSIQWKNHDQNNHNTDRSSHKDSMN

[2] = organism: Oryctolagus cuniculus; assay: Functional vascular ET-1 antagonism was determined in rabbit aorta rings with intact endothelium; settings: read-out: pA2 (converted)
[3] = system: Rattus norvegicus; assay: Ability to protect rats from ET-1 induced sudden death in after peroral administration; assay type: functional
Procedure, shortened: (§1)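 Male Sprague-Dawley rats (280-320 g) were pretreated orally with antagonist 4 h before a tail-vein injection of ET-1 (6 nmol/kg), which causes severe ECG disturbances and lethality within minutes. Oral doses were 10, 30 or 100 mg/kg. Lethality was scored as deaths/n, and ED100 was taken as the dose giving complete protection.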

[4] = target: T2, Endothelin receptor (Rattus norvegicus) (UniProt P26684+P21451); assay: In vivo prevention of ET-1-induced sudden death in 5 rats by pretreatment with endothelin receptor antagonist at a dose of 100 mg/kg p.o.; 0/5; assay type: functional, organism-based; design: dose 100 mg/kg; procedure, shortened: as §1
T2 sequence (P21451 whole entry, looked up): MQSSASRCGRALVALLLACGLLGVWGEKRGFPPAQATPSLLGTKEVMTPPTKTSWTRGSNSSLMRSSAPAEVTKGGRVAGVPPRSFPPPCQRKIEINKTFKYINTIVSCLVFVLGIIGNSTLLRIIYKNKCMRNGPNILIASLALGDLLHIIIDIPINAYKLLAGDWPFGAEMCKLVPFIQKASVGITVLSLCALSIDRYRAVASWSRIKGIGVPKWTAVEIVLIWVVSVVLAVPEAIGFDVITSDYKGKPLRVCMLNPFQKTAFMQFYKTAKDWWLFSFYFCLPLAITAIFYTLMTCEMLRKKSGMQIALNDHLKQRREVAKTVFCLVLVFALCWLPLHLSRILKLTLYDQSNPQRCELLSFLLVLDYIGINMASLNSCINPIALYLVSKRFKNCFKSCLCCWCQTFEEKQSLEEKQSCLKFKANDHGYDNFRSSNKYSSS
T2 sequence (P26684 whole entry, looked up): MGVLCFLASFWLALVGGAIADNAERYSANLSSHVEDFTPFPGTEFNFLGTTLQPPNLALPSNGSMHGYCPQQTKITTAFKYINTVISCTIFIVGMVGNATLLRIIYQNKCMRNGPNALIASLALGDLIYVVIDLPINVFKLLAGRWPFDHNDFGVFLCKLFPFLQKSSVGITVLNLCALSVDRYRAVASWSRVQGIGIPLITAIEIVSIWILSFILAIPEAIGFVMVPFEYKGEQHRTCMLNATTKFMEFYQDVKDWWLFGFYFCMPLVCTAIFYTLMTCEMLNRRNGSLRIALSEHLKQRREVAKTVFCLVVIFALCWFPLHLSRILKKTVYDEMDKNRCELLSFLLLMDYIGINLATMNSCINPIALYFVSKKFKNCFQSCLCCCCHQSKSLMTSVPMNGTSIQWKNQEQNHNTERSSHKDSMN

[5] = target: T2, Endothelin receptor (Rattus norvegicus); assay: In vivo prevention of ET-1-induced sudden death in 9 rats by pretreatment with endothelin receptor antagonist at a dose of 30 mg/kg p.o.; 9/9; assay type: functional, organism-based; design: dose 30 mg/kg; procedure, shortened: as §1
[6] = system: Rattus norvegicus; assay: Ability to protect rats from ET-1 induced sudden death in rats after peroral administration; assay type: functional; procedure, shortened: as §1
[7] = target: T2, Endothelin receptor (Rattus norvegicus); assay: In vivo prevention of ET-1-induced sudden death in 6 rats by pretreatment with endothelin receptor antagonist at a dose of 10 mg/kg p.o.; 6/6; assay type: functional, organism-based; design: dose 10 mg/kg; procedure, shortened: as §1
[8] = target: T2, Endothelin receptor (Rattus norvegicus); assay: In vivo prevention of ET-1-induced sudden death in 6 rats by pretreatment with endothelin receptor antagonist at a dose of 30 mg/kg p.o.; 2/6; assay type: functional, organism-based; design: dose 30 mg/kg; procedure, shortened: as §1
[9] = target: T3, Endothelin receptor type B (Homo sapiens, UniProt P24530); assay: (§2) Binding affinity towards human Endothelin B receptor by measuring its ability to displace [125I]ET-3 from CHO cells; assay type: cell-based
T3 sequence (P24530 whole entry): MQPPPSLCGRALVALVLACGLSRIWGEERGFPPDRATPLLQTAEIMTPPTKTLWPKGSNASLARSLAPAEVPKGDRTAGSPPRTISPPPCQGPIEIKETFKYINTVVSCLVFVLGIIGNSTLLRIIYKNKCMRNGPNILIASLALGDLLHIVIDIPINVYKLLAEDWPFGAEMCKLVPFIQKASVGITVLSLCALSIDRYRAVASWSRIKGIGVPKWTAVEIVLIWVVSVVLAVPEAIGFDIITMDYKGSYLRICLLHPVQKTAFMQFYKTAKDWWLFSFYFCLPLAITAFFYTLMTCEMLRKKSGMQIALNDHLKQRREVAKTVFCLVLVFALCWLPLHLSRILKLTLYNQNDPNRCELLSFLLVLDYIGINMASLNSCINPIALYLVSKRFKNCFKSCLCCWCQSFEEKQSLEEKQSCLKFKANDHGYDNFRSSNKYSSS

[10] = system: Rattus norvegicus; assay: Ability to protect rats from ET-1 induced sudden death in rats after intravenous administration; assay type: functional
Procedure, shortened: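 Male Sprague-Dawley rats (280-320 g) received antagonist intravenously and were then challenged with ET-1 (6 nmol/kg) injected into a tail vein, a dose that causes lethality within minutes. ED100 was the intravenous dose giving complete protection from sudden death.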

[11] = target: T2, Endothelin receptor (Rattus norvegicus); assay: In vivo prevention of ET-1-induced sudden death in 5 rats by pretreatment with endothelin receptor antagonist at a dose of 10 mg/kg p.o.; 5/5; assay type: functional, organism-based; design: dose 10 mg/kg; procedure, shortened: as §1
[12] = target: T2, Endothelin receptor (Rattus norvegicus); assay: In vivo prevention of ET-1-induced sudden death in 6 rats by pretreatment with endothelin receptor antagonist at a dose of 30 mg/kg p.o.; 0/6; assay type: functional, organism-based; design: dose 30 mg/kg; procedure, shortened: as §1
[13] = target: T3, Endothelin receptor type B; assay: as §2; assay type: cell-based; remark: listed apart in the source
Procedure, shortened: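 Membranes ([…]) from stably transfected CHO cells expressing human ET_A or ET_B receptors, or guinea pig cerebellum (ET_B), incubated with 25 pmol/L [125I]ET-1 or [125I]ET-3 with or without drugs; nonspecific binding defined with […] ET-1.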

[14] = target: T2, Endothelin receptor (Rattus norvegicus); assay: In vivo prevention of ET-1-induced sudden death in 6 rats by pretreatment with endothelin receptor antagonist at a dose of 30 mg/kg p.o.; assay type: functional, organism-based; design: dose 30 mg/kg; procedure, shortened: as §1

Compound: COc1cc(OC)nc(OC(C(=O)O)C(O)(c2ccccc2)c2ccccc2)n1 (stereo unspecified)
- pKi [1]: 6.89

Compound: CCc1cc(CC)nc(OC(C(=O)O)C(OC)(c2ccccc2)c2ccccc2)n1 (stereo unspecified)
- pKi [1]: 9.00

Compound: COc1nc(OC(C(=O)O)C(OC)(c2ccccc2)c2ccccc2)nc2c1CCC2 (stereo unspecified)
- pKi [1]: 9.40
- Kb [2]: 0.575 nM
- ED100 [3]: 100 mg/kg
- Lethality [4]: 0
- Lethality [5]: 9

Compound: COc1nc(OC(C(=O)O)C(OC)(c2ccccc2)c2ccccc2)nc2c1CCO2 (stereo unspecified)
- pKi [1]: 9.05
- Kb [2]: 0.933 nM
- ED100 [6]: 100 mg/kg
- Lethality [4]: 0
- Lethality [7]: 6
- Lethality [8]: 2

Compound: CCOc1cc(OCC)nc(OC(C(=O)O)C(OC)(c2ccccc2)c2ccccc2)n1 (stereo unspecified)
- pKi [1]: 6.76

Compound: COc1cc(OC)nc(OC(C(=O)O)C(OC)(c2ccccc2)c2ccccc2)n1 (stereo unspecified)
- pKi [9]: 6.43
- Kb [2]: 45.7 nM
- ED100 [10]: 10 mg/kg
- ED100 [6]: 30 mg/kg
- Lethality [11]: 5
- Lethality [12]: 0

Compound: CCCOc1ccc2c(c1)[C@@H](c1ccc(OC)cc1OCC(=O)O)[C@H](C(=O)O)[C@H]2c1ccc2c(c1)OCO2 [SB-209670]
- Kb [2]: 0.158 nM
- ED100 [6]: 100 mg/kg

Compound: CCc1cc(C)nc(OC(C(=O)O)C(OC)(c2ccccc2)c2ccccc2)n1 (stereo unspecified)
- pKi [1]: 9.15

Compound: COC(=O)C(Oc1nc(OC)cc(OC)n1)C(C)(Oc1ccc(C(C)C)cc1)c1ccccc1 (stereo unspecified)
- pKi [13]: 5.52
- pKi [1]: 6.60

Compound: COc1cccc(Oc2c(NS(=O)(=O)c3ccc(C(C)(C)C)cc3)ncnc2OCCO)c1
- Kb [2]: > 1000 nM
- ED100 [6]: >100 mg/kg

Compound: COC(=O)C(Oc1nc(OC)cc(OC)n1)C(C)(Oc1ccc(SC)cc1)c1ccccc1 (stereo unspecified)
- pKi [13]: 5.33
- pKi [1]: 6.80

Compound: Cc1noc(NS(=O)(=O)c2cccc3c(N(C)C)cccc23)c1C [BMS-182874]
- Kb [2]: 81.3 nM
- ED100 ([6]; po): > 100 mg/kg
- Lethality [14]: 6

Compound: COC(c1ccccc1)(c1ccccc1)C(Oc1nc(C)cc(C)n1)C(=O)O (stereo unspecified)
- pKi [1]: 9.00

Second part, the compound after the results:

- pKi [1]: 6.70
Compound: COc1cc(OC)nc(OC(C(=O)O)C(OC)(c2ccc(C)cc2)c2ccc(C)cc2)n1 (stereo unspecified)

- pKi [1]: 7.66
Compound: COc1cccc(C(OC)(c2cccc(OC)c2)C(Oc2nc(OC)cc(OC)n2)C(=O)O)c1 (stereo unspecified)

- pKi [1]: 6.47
Compound: COc1cc(OC)nc(OC(C(=O)O)C(OCCC(C)(C)C)(c2ccccc2)c2ccccc2)n1 (stereo unspecified)

- pKi [1]: 7.62
Compound: COc1cc(OC)nc(OC(C(=O)O)C(OC)(c2cccc(C)c2)c2cccc(C)c2)n1 (stereo unspecified)

- pKi [1]: 9.92
Compound: COc1cc(C)nc(OC(C(=O)O)C(OC)(c2ccccc2)c2ccccc2)n1 (stereo unspecified)

- pKi [1]: 7.96
Compound: COc1cc(OC)nc(OC(C(=O)O)C(OC)(c2cccc(F)c2)c2cccc(F)c2)n1 (stereo unspecified)

- pKi [1]: 6.61
Compound: COc1cc(OC)nc(OC(C(=O)O)C(OC)(c2ccc(Cl)cc2)c2ccc(Cl)cc2)n1 (stereo unspecified)

- pKi [1]: 6.82
Compound: COc1cc(OC)nc(OC(C(=O)O)C(OC)(c2ccccc2F)c2ccccc2F)n1 (stereo unspecified)
